Reference: ChEMBL document CHEMBL3632544, “Acyl dihydropyrazolo[1,5-a]pyrimidinones as metabotropic glutamate receptor 5 positive allosteric modulators” (Bioorg Med Chem Lett, 2015)
≈ marks a conversion by molar mass, not a printed value.

Tests used:
Brain [1] = test: Fraction unbound in rat brain; assay type: ADME, tissue-based
How it was run: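 Rat brain unbound fraction obtained from a brain homogenate binding assay.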

Brain [2] = test: Drug concentration in Sprague-Dawley rat brain at 56.6 mg/kg, po; assay type: ADME, organism-based; settings: in vivo, read-out: Drug uptake
[3] = Elimination half life in Sprague-Dawley rat at 2.5 mg/kg, iv and 10 mg/kg, po; assay type: ADME, organism-based; settings: in vivo, read-out: beta t1/2 (converted)
How it was run: (§1)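 Discrete PK in male Sprague-Dawley rats. Oral arm: 10 mg/kg PO in 20% β-CD at 1 mg/mL. Plasma sampled to 8 h, giving Cmax, Tmax and AUC0-8h. Absolute oral bioavailability derived against the IV arm.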

[4] = target: Metabotropic glutamate receptor 8 (Homo sapiens, UniProt O00222); test: Positive allosteric modulation of mGlu8 receptor (unknown origin) relative to control
Rattus norvegicus [5] = test: Cmax in Sprague-Dawley rat at 2.5 mg/kg, iv and 10 mg/kg, po; assay type: ADME, organism-based; settings: in vivo; how it was run: as §1
Plasma [6] = test: Stability in rat plasma after 4 hrs; assay type: ADME, cell-free
How it was run: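 Compound incubated in rat plasma at 37 °C for 4 h; stability assessed.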

[7] = AUC in dog plasma at 1 mg/kg, iv and 5 mg/kg, po; assay type: ADME, organism-based, Canis lupus familiaris
[8] = Stability in beta cyclodextrin at pH 6 upto 5 days; assay type: physicochemical; settings: buffer, pH 6, 120 h
How it was run: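 Stability of the compound formulated at 4 mg/mL in 20% β-cyclodextrin vehicle, pH 6, monitored for up to five days; percent decomposition of the amide determined.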

[9] = target: Metabotropic glutamate receptor 6 (Homo sapiens, UniProt O15303); test: Positive allosteric modulation of mGlu6 receptor (unknown origin) relative to control
[10] = target: Metabotropic glutamate receptor 1 (Homo sapiens, UniProt Q13255); test: Positive allosteric modulation of mGlu1 receptor (unknown origin) relative to control
Cytochrome P450 3A4 = Cytochrome P450 3A4 (Homo sapiens, UniProt P08684); test: Inhibition of CYP3A4 (unknown origin); assay type: ADME
Cytochrome P450 2C9 = Cytochrome P450 2C9 (Homo sapiens, UniProt P11712); test: Inhibition of CYP2C9 (unknown origin); assay type: ADME
[11] = Plasma clearance in dog at 1 mg/kg, iv and 5 mg/kg, po; assay type: ADME, organism-based, Canis lupus familiaris
Cytochrome P450 1A2 = target: T1, Cytochrome P450 1A2 (Homo sapiens, UniProt P05177); test: Inhibition of CYP1A2 (unknown origin); assay type: ADME
T1 sequence (P05177 whole entry): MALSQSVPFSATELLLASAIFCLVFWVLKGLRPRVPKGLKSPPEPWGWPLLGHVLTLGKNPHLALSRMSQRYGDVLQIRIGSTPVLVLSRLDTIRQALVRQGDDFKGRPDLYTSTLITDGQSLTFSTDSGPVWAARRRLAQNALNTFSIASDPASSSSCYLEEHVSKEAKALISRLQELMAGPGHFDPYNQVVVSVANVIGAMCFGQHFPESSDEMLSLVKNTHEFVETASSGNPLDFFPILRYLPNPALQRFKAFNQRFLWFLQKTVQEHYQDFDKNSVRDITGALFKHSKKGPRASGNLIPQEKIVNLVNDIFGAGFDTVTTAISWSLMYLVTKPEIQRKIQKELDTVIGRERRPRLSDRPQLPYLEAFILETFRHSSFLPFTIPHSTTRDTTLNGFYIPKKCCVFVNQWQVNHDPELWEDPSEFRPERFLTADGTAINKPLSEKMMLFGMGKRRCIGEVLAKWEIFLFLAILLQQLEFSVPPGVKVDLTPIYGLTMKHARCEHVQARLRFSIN

[12] = target: Metabotropic glutamate receptor 3 (Homo sapiens, UniProt Q14832); test: Positive allosteric modulation of mGlu3 receptor (unknown origin) relative to control
Cytochrome P450 2D6 = Cytochrome P450 2D6 (Homo sapiens, UniProt P10635); test: Inhibition of CYP2D6 (unknown origin); assay type: ADME
[13] = Cmax in dog at 1 mg/kg, iv and 5 mg/kg, po; assay type: ADME, organism-based, Canis lupus familiaris; settings: in vivo
[14] = target: Metabotropic glutamate receptor 5 (Rattus norvegicus, UniProt P31424); test: Positive allosteric modulation of rat mGlu5 assessed as calcium mobilization by cell-based assay; assay type: functional
[15] = target: T2, Metabotropic glutamate receptor 5 (Homo sapiens, UniProt P41594); test: Positive allosteric modulation of human mGlu5 expressed in HEK293 cells assessed as calcium mobilization; assay type: functional, cell-based; settings: read-out: EC50
How it was run: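 Calcium mobilization read-out in HEK293 cells stably expressing human mGlu5; PAM EC50 and efficacy as % of maximal glutamate response. Mean±SEM of three or more independent determinations, each in triplicate.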

[16] = Plasma clearance in Sprague-Dawley rat at 2.5 mg/kg, iv and 10 mg/kg, po; assay type: ADME, organism-based
[17] = Drug concentration in Sprague-Dawley rat brain at 30 mg/kg, po after 1 hr; assay type: ADME, organism-based; settings: read-out: Drug uptake
How it was run: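 Rat modified Irwin study: single 30 mg/kg PO dose, with behaviour scored across 30 autonomic and somatomotor endpoints. Brain concentration measured 1.0 h post-dose. Unbound brain level estimated.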

Rattus norvegicus [18] = test: Toxicity in Sprague-Dawley rat assessed as alteration in behavior across 30 distinct autonomic and somatomotor endpoints at 30 mg/kg, po; assay type: organism-based; settings: in vivo
How it was run: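 Modified Irwin screen in rats given a single 30 mg/kg oral dose; 30 autonomic and somatomotor endpoints scored for behavioral change; brain concentration sampled 1.0 h post-dose.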

[19] = target: Metabotropic glutamate receptor 5 (Rattus norvegicus) (UniProt P31424); test: Positive allosteric modulation of mGlu5 in rat astrocytes relative to glutamate; assay type: cell-based
[20] = Volume of distribution at steady state in Sprague-Dawley rat at 2.5 mg/kg, iv and 10 mg/kg, po; assay type: ADME, organism-based; settings: in vivo, read-out: Vdss
[21] = AUC (0 to 8 hrs) in Sprague-Dawley rat plasma at 2.5 mg/kg, iv and 10 mg/kg, po; assay type: ADME, organism-based; how it was run: as §1
[22] = Stability in simulated gastric fluid for 1 hr; assay type: physicochemical; settings: simulated gi fluid
How it was run: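 Incubation in simulated gastric fluid at 37 °C for 1 h; decomposition of the external amide assessed.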

[23] = Solubility in simulated gastric fluid; assay type: ADME; settings: simulated gi fluid
How it was run: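 Solubility measured in simulated gastric fluid at 37 °C over 1 h; compound stability was assessed in parallel.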

Plasma [24] = test: Fraction unbound in rat plasma; assay type: ADME, cell-free
How it was run: (§2)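 Plasma protein binding measured in human and rat plasma; readout is fraction unbound.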

[25] = target: Metabotropic glutamate receptor 5 (Rattus norvegicus) (UniProt P31424); test: Positive allosteric modulation of rat mGlu5 assessed as calcium mobilization by cell-based assay relative to glutamate; assay type: functional
[26] = target: Metabotropic glutamate receptor 4 (Homo sapiens, UniProt Q14833); test: Positive allosteric modulation of mGlu4 receptor (unknown origin) relative to control
[27] = Oral bioavailability in dog at 5 mg/kg; assay type: ADME, organism-based, Canis lupus familiaris; settings: in vivo
[28] = target: Metabotropic glutamate receptor 7 (Homo sapiens, UniProt Q14831); test: Positive allosteric modulation of mGlu7 receptor (unknown origin) relative to control
[29] = Volume of distribution at steady state in dog at 1 mg/kg, iv and 5 mg/kg, po; assay type: ADME, organism-based, Canis lupus familiaris; settings: in vivo, read-out: Vdss
Plasma [30] = test: Fraction unbound in human plasma; assay type: ADME, cell-free; how it was run: as §2
[31] = Elimination half life in dog at 1 mg/kg, iv and 5 mg/kg, po; assay type: ADME, organism-based, Canis lupus familiaris; settings: in vivo
Rattus norvegicus [32] = test: Inhibition of amphetamine-induced hyperlocomotion in oral-dosed Sprague-Dawley rat assessed as reversal of amphtamine-induced effect drug administered 20 mins prior to 1 mg/kg amphetamine challenge; assay type: functional; settings: read-out: MED
How it was run: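 Male Sprague-Dawley rats received a single oral screening dose of 10 mg/kg; full dose-response studies were also run (n = 8/group). Readout is % reversal of amphetamine-induced locomotion relative to vehicle control. Terminal brain and plasma levels were sampled at T90.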

[33] = target: Metabotropic glutamate receptor 2 (Homo sapiens, UniProt Q14416); test: Positive allosteric modulation of mGlu2 receptor (unknown origin) relative to control
Rattus norvegicus [34] = test: Oral bioavailability in Sprague-Dawley rat at 10 mg/kg; assay type: ADME, organism-based; settings: in vivo
How it was run: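 Male Sprague-Dawley rats were dosed orally at 10 mg/kg in 20% β-CD (1 mg/mL) and sampled over 8 h. Cmax, Tmax and AUC0-8h were determined, and absolute %F was calculated against a discrete IV study.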

[35] = target: T2, Metabotropic glutamate receptor 5; test: Positive allosteric modulation of human mGlu5 expressed in HEK293 cells assessed as calcium mobilization relative to glutamate; assay type: functional, cell-based
How it was run: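 Calcium mobilization in HEK293 cells expressing human mGlu5, reported as EC50 and % Glu Max. Mean±SEM of three or more independent determinations, each run in triplicate.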
Target sequence in this assay (P41594 21-1212 limits assumed): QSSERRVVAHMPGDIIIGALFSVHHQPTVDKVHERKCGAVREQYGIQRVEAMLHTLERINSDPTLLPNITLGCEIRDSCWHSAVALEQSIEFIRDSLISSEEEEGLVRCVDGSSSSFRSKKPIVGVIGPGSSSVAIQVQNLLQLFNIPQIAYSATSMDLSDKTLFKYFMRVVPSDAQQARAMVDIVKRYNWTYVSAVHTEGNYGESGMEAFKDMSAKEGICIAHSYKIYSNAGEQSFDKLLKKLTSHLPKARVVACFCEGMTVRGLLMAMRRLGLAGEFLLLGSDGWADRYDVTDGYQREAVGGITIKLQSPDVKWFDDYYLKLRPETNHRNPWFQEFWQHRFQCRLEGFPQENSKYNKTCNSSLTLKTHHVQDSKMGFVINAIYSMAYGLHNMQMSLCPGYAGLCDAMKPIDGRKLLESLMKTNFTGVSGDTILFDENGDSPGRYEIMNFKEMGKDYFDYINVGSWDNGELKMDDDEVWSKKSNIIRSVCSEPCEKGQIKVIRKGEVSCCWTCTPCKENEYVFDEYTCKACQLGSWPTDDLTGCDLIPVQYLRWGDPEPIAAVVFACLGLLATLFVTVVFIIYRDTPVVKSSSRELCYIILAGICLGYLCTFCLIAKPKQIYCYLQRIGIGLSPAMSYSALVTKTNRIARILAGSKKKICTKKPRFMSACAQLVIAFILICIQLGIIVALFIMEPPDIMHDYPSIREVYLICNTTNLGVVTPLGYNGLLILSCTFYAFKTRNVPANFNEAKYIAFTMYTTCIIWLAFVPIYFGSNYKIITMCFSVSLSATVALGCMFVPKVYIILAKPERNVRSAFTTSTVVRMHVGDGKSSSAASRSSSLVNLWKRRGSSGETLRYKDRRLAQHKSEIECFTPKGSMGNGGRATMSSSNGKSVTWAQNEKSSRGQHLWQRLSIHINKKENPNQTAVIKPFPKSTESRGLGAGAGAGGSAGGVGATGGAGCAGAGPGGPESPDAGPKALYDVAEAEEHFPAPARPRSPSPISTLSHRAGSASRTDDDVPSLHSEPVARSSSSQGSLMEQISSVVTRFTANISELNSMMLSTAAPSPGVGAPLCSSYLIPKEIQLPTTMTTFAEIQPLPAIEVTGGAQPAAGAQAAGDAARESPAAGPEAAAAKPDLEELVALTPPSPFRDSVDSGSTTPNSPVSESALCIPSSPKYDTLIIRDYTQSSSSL

Rattus norvegicus [36] = test: Toxicity in Sprague-Dawley rat assessed as decreased motor coordination at 56.6 mg/kg, po; assay type: organism-based; settings: in vivo
How it was run: (§3)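 Rats dosed orally at 56.6 mg/kg and observed over 6.0 h. Behavior scored on a modified Racine scale, including motor activity and coordination. Brain concentration measured.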

Rattus norvegicus [37] = test: Toxicity in Sprague-Dawley rat assessed as decreased motor activity at 56.6 mg/kg, po; assay type: organism-based; settings: in vivo; how it was run: as §3
[38] = Plasma clearance in Sprague-Dawley rat at 0.2 mg/kg, iv; assay type: ADME, organism-based

Metabotropic glutamate receptor 5 (Rattus norvegicus), sequence (P31424 21-1203 limits assumed): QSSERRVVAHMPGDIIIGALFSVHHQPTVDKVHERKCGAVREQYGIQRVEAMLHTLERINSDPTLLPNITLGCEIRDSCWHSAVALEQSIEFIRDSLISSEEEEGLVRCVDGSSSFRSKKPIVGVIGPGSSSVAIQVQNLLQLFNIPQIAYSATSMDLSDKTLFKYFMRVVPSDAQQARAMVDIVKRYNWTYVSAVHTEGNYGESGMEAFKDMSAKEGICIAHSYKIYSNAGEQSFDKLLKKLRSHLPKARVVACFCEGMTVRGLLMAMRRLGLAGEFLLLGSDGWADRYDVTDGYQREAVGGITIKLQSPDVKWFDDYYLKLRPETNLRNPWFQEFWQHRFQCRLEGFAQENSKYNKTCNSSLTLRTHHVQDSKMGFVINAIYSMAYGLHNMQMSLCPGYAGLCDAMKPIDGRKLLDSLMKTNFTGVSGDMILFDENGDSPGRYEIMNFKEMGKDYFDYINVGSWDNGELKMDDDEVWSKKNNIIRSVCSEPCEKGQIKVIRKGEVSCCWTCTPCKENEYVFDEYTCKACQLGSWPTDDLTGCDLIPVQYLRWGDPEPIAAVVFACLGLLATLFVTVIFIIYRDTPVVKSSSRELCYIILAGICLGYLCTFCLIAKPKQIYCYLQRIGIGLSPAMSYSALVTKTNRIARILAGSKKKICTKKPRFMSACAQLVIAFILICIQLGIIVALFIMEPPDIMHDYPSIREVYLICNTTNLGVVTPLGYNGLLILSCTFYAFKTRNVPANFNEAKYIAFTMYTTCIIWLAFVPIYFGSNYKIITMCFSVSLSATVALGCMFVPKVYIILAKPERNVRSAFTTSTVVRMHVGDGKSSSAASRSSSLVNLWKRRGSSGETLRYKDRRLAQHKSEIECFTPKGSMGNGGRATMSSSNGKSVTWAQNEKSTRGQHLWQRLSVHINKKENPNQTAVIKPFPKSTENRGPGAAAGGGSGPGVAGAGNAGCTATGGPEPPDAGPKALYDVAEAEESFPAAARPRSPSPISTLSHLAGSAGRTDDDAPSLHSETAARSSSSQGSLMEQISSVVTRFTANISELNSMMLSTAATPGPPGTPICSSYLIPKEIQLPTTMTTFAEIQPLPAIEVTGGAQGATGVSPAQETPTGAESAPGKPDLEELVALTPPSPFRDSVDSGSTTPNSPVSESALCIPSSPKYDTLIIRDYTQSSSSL
Metabotropic glutamate receptor 7, sequence (Q14831 whole entry): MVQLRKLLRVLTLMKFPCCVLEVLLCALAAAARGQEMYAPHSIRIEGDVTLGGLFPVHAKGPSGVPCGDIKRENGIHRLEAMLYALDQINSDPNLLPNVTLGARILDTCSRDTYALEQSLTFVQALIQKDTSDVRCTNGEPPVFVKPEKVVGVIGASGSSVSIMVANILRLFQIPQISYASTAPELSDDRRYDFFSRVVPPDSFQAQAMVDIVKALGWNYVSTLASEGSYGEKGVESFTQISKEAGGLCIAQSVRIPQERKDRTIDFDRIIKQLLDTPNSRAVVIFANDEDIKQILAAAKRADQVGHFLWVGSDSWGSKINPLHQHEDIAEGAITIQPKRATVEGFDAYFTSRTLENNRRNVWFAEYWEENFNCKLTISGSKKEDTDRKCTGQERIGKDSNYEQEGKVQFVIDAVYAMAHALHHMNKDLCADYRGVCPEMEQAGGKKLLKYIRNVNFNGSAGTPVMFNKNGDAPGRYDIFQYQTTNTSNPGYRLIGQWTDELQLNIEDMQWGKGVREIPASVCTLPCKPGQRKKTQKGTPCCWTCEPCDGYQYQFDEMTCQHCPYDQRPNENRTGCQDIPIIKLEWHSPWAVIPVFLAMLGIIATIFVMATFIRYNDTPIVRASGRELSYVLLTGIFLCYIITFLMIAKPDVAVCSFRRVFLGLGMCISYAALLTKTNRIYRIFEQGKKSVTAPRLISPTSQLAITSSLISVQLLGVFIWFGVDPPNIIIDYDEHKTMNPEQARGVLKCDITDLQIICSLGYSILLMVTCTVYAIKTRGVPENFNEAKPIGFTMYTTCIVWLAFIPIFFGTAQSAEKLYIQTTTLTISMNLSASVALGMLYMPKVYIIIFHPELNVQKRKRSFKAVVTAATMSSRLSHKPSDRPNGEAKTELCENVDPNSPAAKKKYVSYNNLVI
Metabotropic glutamate receptor 2, sequence (Q14416 whole entry): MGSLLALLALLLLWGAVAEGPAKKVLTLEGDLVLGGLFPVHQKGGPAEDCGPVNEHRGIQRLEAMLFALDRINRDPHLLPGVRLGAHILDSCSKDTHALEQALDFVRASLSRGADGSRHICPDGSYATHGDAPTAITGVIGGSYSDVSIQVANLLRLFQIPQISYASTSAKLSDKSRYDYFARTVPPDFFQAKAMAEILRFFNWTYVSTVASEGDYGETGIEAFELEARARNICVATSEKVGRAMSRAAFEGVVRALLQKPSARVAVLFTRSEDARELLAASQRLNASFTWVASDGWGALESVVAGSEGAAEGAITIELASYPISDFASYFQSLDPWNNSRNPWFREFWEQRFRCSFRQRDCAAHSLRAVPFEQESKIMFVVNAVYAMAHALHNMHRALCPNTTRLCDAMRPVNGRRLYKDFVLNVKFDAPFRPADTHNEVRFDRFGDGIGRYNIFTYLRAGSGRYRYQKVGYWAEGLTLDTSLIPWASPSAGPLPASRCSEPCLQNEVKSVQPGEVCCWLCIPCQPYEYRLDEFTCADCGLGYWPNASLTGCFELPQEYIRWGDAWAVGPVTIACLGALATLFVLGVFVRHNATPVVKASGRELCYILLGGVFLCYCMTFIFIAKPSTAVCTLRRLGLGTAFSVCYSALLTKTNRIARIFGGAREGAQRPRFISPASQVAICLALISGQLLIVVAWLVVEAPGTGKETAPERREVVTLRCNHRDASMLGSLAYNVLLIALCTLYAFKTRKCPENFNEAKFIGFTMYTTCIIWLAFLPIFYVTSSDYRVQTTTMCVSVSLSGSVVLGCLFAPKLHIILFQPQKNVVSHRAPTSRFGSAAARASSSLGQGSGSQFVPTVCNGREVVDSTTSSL
Metabotropic glutamate receptor 8, sequence (O00222 whole entry): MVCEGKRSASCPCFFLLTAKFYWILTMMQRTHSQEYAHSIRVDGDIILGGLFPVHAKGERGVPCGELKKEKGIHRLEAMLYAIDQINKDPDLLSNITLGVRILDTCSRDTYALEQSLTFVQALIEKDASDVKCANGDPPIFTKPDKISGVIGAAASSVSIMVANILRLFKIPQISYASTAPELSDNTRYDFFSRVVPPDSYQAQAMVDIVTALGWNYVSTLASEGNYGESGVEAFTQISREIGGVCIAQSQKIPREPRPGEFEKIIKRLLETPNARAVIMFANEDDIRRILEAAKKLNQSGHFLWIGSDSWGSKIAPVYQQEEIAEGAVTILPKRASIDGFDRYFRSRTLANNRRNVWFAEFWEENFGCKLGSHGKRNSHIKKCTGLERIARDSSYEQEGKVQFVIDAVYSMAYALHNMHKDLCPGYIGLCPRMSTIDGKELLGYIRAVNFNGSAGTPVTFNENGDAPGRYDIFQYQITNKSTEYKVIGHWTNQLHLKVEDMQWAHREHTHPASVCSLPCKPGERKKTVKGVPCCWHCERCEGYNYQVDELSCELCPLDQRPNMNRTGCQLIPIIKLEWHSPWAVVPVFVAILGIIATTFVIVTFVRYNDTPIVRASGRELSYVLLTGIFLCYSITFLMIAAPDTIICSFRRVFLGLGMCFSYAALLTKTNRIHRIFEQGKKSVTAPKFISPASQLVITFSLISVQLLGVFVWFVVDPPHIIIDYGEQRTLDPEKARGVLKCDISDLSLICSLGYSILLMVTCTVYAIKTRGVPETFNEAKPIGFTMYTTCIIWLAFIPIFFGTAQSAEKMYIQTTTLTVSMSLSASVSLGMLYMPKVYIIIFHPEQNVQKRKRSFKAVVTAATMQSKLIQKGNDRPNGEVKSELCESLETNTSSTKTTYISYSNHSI

`CC(=O)N1CCCn2nc(COc3ccccc3)cc21` showed a Fu (Brain [1]) of 0.51, a concentration (Brain [2]) of 113 µM and a half-life [3] of 6.5 h. For the same compound, the EC50 [4] was greater than 10 µM, the Cmax (Rattus norvegicus [5]) was 2.5 µM and the Stability (Plasma [6]) was “Stable”. The AUC [7] was 100 nM·h, the Stability [8] was “Stable” and the EC50 [9] was greater than 10 µM. For the same compound, the EC50 [10] was greater than 10 µM, the IC50 (Cytochrome P450 3A4) was greater than 30 µM and the IC50 (Cytochrome P450 2C9) was greater than 30 µM. It also gave a clearance [11] of 2.22 L/h/kg, an IC50 (Cytochrome P450 1A2) greater than 30 µM and an EC50 [12] greater than 10 µM. For the same compound, the IC50 (Cytochrome P450 2D6) was greater than 30 µM, the Cmax [13] was less than 0.1 µM and the EC50 [14] was 0.06 µM. The EC50 [15] was 0.36 µM, the clearance [16] was 3.24 L/h/kg and the concentration at 1 h [17] was 71 µM. For the same compound, the Activity (Rattus norvegicus [18]) was “Non-toxic”, the %max [19] was 57% and the Vd [20] was 3.9 L/kg. For the same compound, the AUC(0-t) [21] was 3300 nM·h, the Stability [22] was “Stable” and the solubility [23] was 0.315 mg/mL (≈ 1160 µM). It also gave a Fu (Plasma [24]) of 0.37, a %max [25] of 65% and an EC50 [26] greater than 10 µM. It also gave a bioavailability [27] of less than 5%, an EC50 [28] greater than 10 µM and a Vd [29] of 1.1 L/kg. It also gave a Fu (Plasma [30]) of 0.26, a half-life [31] of less than 0.5 h and a minimal effective dose (Rattus norvegicus [32]) of 3 mg/kg. It also gave an EC50 [33] greater than 10 µM, an F (Rattus norvegicus [34]) of 29% and a %max [35] of 65%. For the same compound, the Activity (Rattus norvegicus [36]) was “Toxic”, the Activity (Rattus norvegicus [37]) was “Toxic” and the clearance [38] was 7.08 L/h/kg.
